# Several values for one entry are separate records, joined by “and”; a condition that tells them apart may be missing. Equal entries are not always repeated.
# Key:
# [1] = species on record: Rattus norvegicus; experiment: In vitro inhibitory activity against rat microsomal lipid peroxidation (m-LPO); assay type: functional
# In short: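 Lipid peroxidation used rat liver microsomes driven by ferrous sulfate/cysteine, per the Malvy et al. approach. IC50 is given in µg/mL.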
# [2] = test system: Mus musculus; experiment: Hypoglycemic activity at dose 50 mg/Kg in KK-mice after peroral administration; assay type: functional
# In short: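 Male KK-mice, a genetically diabetic NIDDM model, were housed singly from 8 weeks of age and used at about 4-5 months once body weight exceeded 40 g. Compound was suspended in 0.5% carboxymethylcellulose saline and dosed orally 18 h before tail-vein blood sampling into heparinized tubes. Plasma glucose was measured with a glucose analyzer. Values are % decrease versus vehicle-dosed controls run simultaneously.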
# [3] = test system: Mus musculus; experiment: In vivo activity against serum lipid peroxidation level (s-LPO) by using Alloxan-induced hyperlipoperoxidemia method in BALB/c mice after peroral administration at 100 mg/Kg dose; assay type: functional
# In short: (§1)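 Male BALB/c mice, 8 weeks old, were fasted 18 h and then given alloxan 75 mg/kg iv. Compound was dosed orally 30 min before and 24 and 30 h after alloxan. Cervical blood was taken at 48 h, diluted in saline and centrifuged. Serum LPO was measured by TBA method; cholesterol and TG by enzymatic kits. Values are % decrease versus alloxan controls without compound.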
# [4] = test system: Mus musculus; experiment: (§2) In vivo activity against triglycerides (TG) by using Alloxan-induced hyperlipoperoxidemia method in BALB/c mice after peroral administration at 100 mg/Kg dose; assay type: functional; in short: as §1
# [5] = test system: Mus musculus; experiment: In vivo activity against hypocholesterol (CHOL) by using Alloxan-induced hyperlipoperoxidemia method in BALB/c mice after peroral administration at 100 mg/Kg dose; assay type: functional; in short: as §1
# [6] = test system: Mus musculus; experiment: In vivo activity against serum lipid peroxidation level (s-LPO) by using Alloxan-induced hyperlipoperoxidemia method in BALB/c mice after peroral administration at 300 mg/Kg dose; assay type: functional; in short: as §1
# [7] = species on record: Rattus norvegicus; experiment: Hypotriglyceridemic activity of Wistar-Imamichi rats in 12 animals
# [8] = test system: Mus musculus; experiment: In vivo activity against triglycerides (TG) by Alloxan-induced hyperlipoperoxidemia method in BALB/c mice after peroral administration at 50 mg/Kg dose; assay type: functional; in short: as §1
# [9] = test system: Mus musculus; experiment: In vivo activity against hypocholesterol (CHOL) by using Alloxan-induced hyperlipoperoxidemia method in BALB/c mice after peroral administration at 300 mg/Kg dose; assay type: functional; in short: as §1
# [10] = test system: Rattus norvegicus; experiment: Liver weight in Wistar-Imamichi rats at 200 mg/Kg dose in 12 rats; assay type: functional
# [11] = test system: Mus musculus; experiment: In vivo activity against triglycerides (TG) by using Alloxan-induced hyperlipoperoxidemia method in BALB/c mice after peroral administration at 300 mg/Kg dose; assay type: functional; in short: as §1
# [12] = test system: Mus musculus; experiment: In vivo activity against serum lipid peroxidation level (s-LPO) by using Alloxan-induced hyperlipoperoxidemia method in BALB/c mice after peroral administration at 50 mg/Kg dose; assay type: functional; in short: as §1
# [13] = test system: Mus musculus; experiment: as §2; assay type: functional; in short: as §1; remark: listed apart in the source
# [14] = test system: Mus musculus; experiment: In vivo activity against hypocholesterol (CHOL) by Alloxan-induced hyperlipoperoxidemia method in BALB/c mice after peroral administration at 50 mg/Kg dose; assay type: functional; in short: as §1
# [15] = test system: Mus musculus; experiment: In vivo activity against serum lipid peroxidation level (s-LPO) by using Alloxan-induced hyperlipoperoxidemia method in BALB/c mice after peroral administration at 10 mg/Kg dose; assay type: functional; in short: as §1
# [16] = test system: Mus musculus; experiment: In vivo activity against hypocholesterol (CHOL) by using Alloxan-induced hyperlipoperoxidemia method in BALB/c mice after peroral administration at 10 mg/Kg dose; assay type: functional; in short: as §1
# [17] = test system: Mus musculus; experiment: In vivo activity against triglycerides (TG) by using Alloxan-induced hyperlipoperoxidemia method in BALB/c mice after peroral administration at 10 mg/Kg dose; assay type: functional; in short: as §1
# [18] = test system: Rattus norvegicus; experiment: Hypotriglyceridemic activity of Wistar-Imamichi rats in 6 animals at 300 mg/kg dose
# [19] = species on record: Rattus norvegicus; experiment: liver weight in Wistar-Imamichi rats at 0.2% in the diet for 7 days in 6 rats; conditions: dose 0.2% in diet
# [20] = species on record: Rattus norvegicus; experiment: Inhibitory activity on peroxidation by a relative peroxide value(POV) to vitamin E by using ethyl linoleate; assay type: functional
# In short: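 Peroxide formed was titrated with 0.01 N Na2S2O3 after adding water. The peroxide value was expressed relative to vitamin E.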
# [21] = test system: Mus musculus; experiment: In vivo activity against serum lipid peroxidation level (s-LPO) by using Alloxan-induced hyperlipoperoxidemia method in BALB/c mice after peroral administration at 100 mg/kg dose; assay type: functional; conditions: route oral; in short: as §1
# [22] = test system: Mus musculus; experiment: In vivo activity against serum lipid peroxidation level (s-LPO) by using Alloxan-induced hyperlipoperoxidemia method in BALB/c mice after peroral administration at 200 mg/Kg dose; assay type: functional; in short: as §1
# [23] = test system: Mus musculus; experiment: In vivo activity against hypocholesterol (CHOL) by using Alloxan-induced hyperlipoperoxidemia method in BALB/c mice after peroral administration at 200 mg/Kg dose; assay type: functional; in short: as §1
# [24] = test system: Mus musculus; experiment: In vivo activity against triglycerides (TG) by using Alloxan-induced hyperlipoperoxidemia method in BALB/c mice after peroral administration at 200 mg/Kg dose; assay type: functional; in short: as §1
# [25] = test system: Mus musculus; experiment: In vivo activity against serum lipid peroxidation level (s-LPO) by using Alloxan-induced hyperlipoperoxidemia method in BALB/c mice after peroral administration at 300 mg/kg dose; assay type: functional; conditions: route oral; in short: as §1
# [26] = test system: Mus musculus; experiment: In vivo activity against hypocholesterol (CHOL) by using Alloxan-induced hyperlipoperoxidemia method in BALB/c mice after peroral administration at 100 mg/kg dose; assay type: functional; conditions: route oral; in short: as §1
# [27] = test system: Mus musculus; experiment: In vivo activity against triglycerides (TG) by using Alloxan-induced hyperlipoperoxidemia method in BALB/c mice after peroral administration at 300 mg/kg dose; assay type: functional; conditions: route oral; in short: as §1
SMILES,IC50 [1],Decrease [3],Decrease [4],Decrease [5],further results
Cc1c(C)c2c(c(C)c1O)CCC(COc1ccc(CC3SC(=O)NC3=O)cc1)O2 (configuration not stated),< 0.1 µg/mL,,,,
CCOC(=O)C(C)(C)Oc1ccc(Cl)cc1 [CLOFIBRATE],> 1 µg/mL,26.6%,19.6%,5.9%,Decrease [6]: 37.6%; Decrease [7]: 37.6%; Decrease [8]: 1.1%; Decrease [9]: 6.8%; Increase [10]: 37.2%; Decrease [11]: 22.8%; Decrease [12]: 2.8%
Cc1c(C)c2c(c(C)c1O)SCO2,< 0.1 µg/mL,,,,
CCCC1Oc2c(C)c(C)c(O)c(C)c2S1 (configuration not stated),< 0.1 µg/mL,,,,
Cc1cc(OCCCCCCCC(C)(C)CO)c(C)c(C)c1O,< 0.1 µg/mL,,,,
Cc1c(C)c2c(c(C)c1O)SC(C)O2 (configuration not stated),< 0.1 µg/mL,,,,
CC(=O)Oc1c(C)c(C)c2c(c1C)CCC(C)(CCC[C@H](C)CCC[C@H](C)CCCC(C)C)O2 (some centres not stated) [TOCOPHEROL ACETATE],> 1 µg/mL,46.1%,27.3%,10.7%,Decrease [15]: 23.5%; Decrease [6]: 56.6%; Decrease [8]: 5.2%; Decrease [14]: 8.3%; Decrease [9]: 9.1%; Decrease [16]: 20.4%; Decrease [11]: 16.1%; Decrease [17]: 36.5%; Decrease [12]: 27.9%
Cc1cc(OCCCC(C)(C)CO)c(C)c(C)c1O,0.1 µg/mL,,,,Decrease [18]: 57.3%; Increase [19]: 23.9%; Relative peroxidation [20]: 0.42; Decrease [21]: 27.4%
Cc1c(C)c2c(c(C)c1O)CCC(COc1ccc(CC3SC(=O)NC3=O)cc1)(CC(C)C)O2 (configuration not stated),0.1 µg/mL,1.5%,11.9%,12.1%,
CC(C)(Sc1cc(C(C)(C)C)c(O)c(C(C)(C)C)c1)Sc1cc(C(C)(C)C)c(O)c(C(C)(C)C)c1 [PROBUCOL],> 1 µg/mL,5.8%,-5.3%,-1.1%,Decrease [6]: 6.1%; Decrease [22]: -22.1%; Decrease [23]: -9.7%; Decrease [9]: 0.8%; Decrease [24]: -25.2%; Increase [10]: 0.2%; Decrease [11]: -3%
Cc1cc(C(C)(C)C)c(O)c(C(C)(C)C)c1 [BUTYLATED HYDROXYTOLUENE],0.1 µg/mL,,,,
Cc1c(C)c2c(c(C)c1O)CCC(C)(COc1ccc(CC3SC(N)=NC3=O)cc1)O2 (configuration not stated),< 0.1 µg/mL,11.9%,16.8%,7.2%,
Cc1c(C)c2c(c(C)c1O)CCC(C)(COc1ccc(CC(Cl)C(=O)O)cc1)O2 (configuration not stated),0.1 µg/mL,46.3%,33.9%,14.9%,
CC1(COc2ccc(CC3SC(=O)NC3=O)cc2)CCCCC1 (configuration not stated) [CIGLITAZONE],> 1 µg/mL,18.7%,7.9%,10.8%,
CC(=O)Oc1cc2c(cc1C(C)(C)C)OC(C)(CCOc1ccc(CC3SC(N)=NC3=O)cc1)CC2 (configuration not stated),0.1 µg/mL,,,,
Cc1ccc(C)c(OCCCC(C)(C)C(=O)O)c1 [GEMFIBROZIL],> 1 µg/mL,,,,Decrease [25]: 20.5%; Decrease [26]: 3.2%; Decrease [7]: 39.4%; Decrease [27]: 12.3% and 15.9%; Decrease [21]: 12.3%
COc1c(O)c(C)c2c(c1OC)OC(C)(CCOc1ccc(CC3SC(=O)NC3=O)cc1)CC2 (configuration not stated),0.3 µg/mL,,,,
Cc1cc(OCCCC(C)(C)C(=O)O)c(C)c(C)c1O,> 1 µg/mL,,,,Relative peroxidation [20]: 0.71
COc1c(OC(C)=O)c(C)c2c(c1OC)OC(C)(CCOc1ccc(CC3SC(N)=NC3=O)cc1)CC2 (configuration not stated),0.3 µg/mL,,,,

# Second part, led by results:
IC50 [1],SMILES,Decrease [3],Decrease [4],Decrease [5],further results
0.1 µg/mL,CC1(CCOc2ccc(CC3SC(=O)NC3=O)cc2)CCc2cc(O)c(C(C)(C)C)cc2O1 (configuration not stated),,,,
< 0.1 µg/mL,CC(=O)Oc1c(C)c(C)c2c(c1C)CCC(C)(COc1ccc(CC3SC(=O)NC3=O)cc1)O2 (configuration not stated),6.7%,-4%,4%,Decrease [2]: 2.6%
0.1 µg/mL,Cc1c(C)c2c(c(C)c1OC(=O)c1ccccc1)CCC(C)(COc1ccc(CC3SC(=O)NC3=O)cc1)O2 (configuration not stated),,,,
< 0.1 µg/mL,Cc1c(C)c2c(c(C)c1O)CCC(C)(CCOc1ccc(CC3SC(=O)NC3=O)cc1)O2 (configuration not stated),,,,
< 0.1 µg/mL,CCCC(=O)Oc1c(C)c(C)c2c(c1C)CCC(C)(COc1ccc(CC3SC(=O)NC3=O)cc1)O2 (configuration not stated),,,,
0.1 µg/mL,Cc1c(C)c2c(c(C)c1O)CCC(C)(COc1ccc(CC3SC(=O)NC3=O)cc1)O2 (configuration not stated) [TROGLITAZONE],54.3%,57.5%,,Decrease [2]: 38.5%; Decrease [13]: 57.5%; Decrease [8]: 31.9%; Decrease [14]: 19.7%; Decrease [12]: 36%
0.1 µg/mL,CCC1(COc2ccc(CC3SC(=O)NC3=O)cc2)CCc2c(C)c(O)c(C)c(C)c2O1 (configuration not stated),17.6%,14%,19.5%,
< 0.1 µg/mL,CC1(COc2ccc(CC3SC(=O)NC3=O)cc2)CCc2cc(O)c(C(C)(C)C)cc2O1 (configuration not stated),16.1%,-48.6%,5.6%,Decrease [2]: 28.5%
< 0.1 µg/mL,Cc1c(C)c2c(c(C)c1OC(=O)c1cccnc1)CCC(C)(COc1ccc(CC3SC(=O)NC3=O)cc1)O2 (configuration not stated),,,,
0.3 µg/mL,CC(=O)Oc1cc2c(cc1C)OC(C)(COc1ccc(CC3SC(N)=NC3=O)cc1)CC2 (configuration not stated),,,,
0.3 µg/mL,Cc1cc2c(cc1O)CCC(C)(COc1ccc(CC3SC(=O)NC3=O)cc1)O2 (configuration not stated),,,,

# — ChEMBL document CHEMBL1124681, “Studies on hindered phenols and analogues. 1. Hypolipidemic and hypoglycemic agents with ability to inhibit lipid peroxidation” (J Med Chem, 1989)
